GPR7 antagonist = antagonists of human GPR7 (neuropeptides B/W receptor 1) | GPR7-expressing cells, fluorescence antagonist assay | inhibition, % at 4.4 µM | hit rate 1.1% among 290,000 | AID 1861; in the data active = inhibition above about 16%, passing the limit was not always enough;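 also: cells stimulated with the agonist NPW; 0% = agonist with vehicle and 100% = vehicle without agonist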
DAGLB inhibitor = blocks human DAGLB lipase activity | Q8NCG7 | HEK293T DAGLB membrane lysate, EnzChek fluorogenic substrate | inhibition, % at 5.17 µM | hit rate 0.059% among 340,000 | AID 504411; in the data active = inhibition above about 34%;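 also: 0% = enzyme with vehicle and 100% = wells lacking enzyme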
core dimer inh = blocks dimerization of HCV core protein; TR-FRET GST/Flag-core106 dimerization, 1536-well; inhibition, % at 5 µM; hit rate 0.33% among 300,000; AID 1899;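 active = inhibition above the mean of all tested compounds plus 3 SD, set per screening campaign, cut at about 45% in these data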
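Assay system: Tagged HCV core106 pair (GST and Flag) | Buffer or medium: KF-containing HEPES buffer, pH 7.45, DTT, CHAPS, BSA | Also added: Eu donor and XL665 acceptor anti-tag antibodies | Dosing: One concentration, 5 µM, in 0.5% DMSO | Timing: 4 h at 22.5 °C | Technique: TR-FRET 671 and 617 nm emission | Repeats: Singlicate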
NS3 helicase inh = inhibitors of Hepatitis C virus NS3 helicase. NS3 helicase DNA unwinding, Cy5 molecular beacon fluorescence. inhibition, % at 10.9 µM. hit rate 0.56% among 290,000. AID 1800;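 active = inhibition above the mean of all tested compounds plus 3 SD, set per campaign, cut at about 35% in these data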;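 also: 0% = DMSO wells and 100% = thioflavine S control wells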
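assay system = NS3 helicase fragment of HCV | buffer or medium = MOPS pH 6.5, MgCl2, DTT, Tween20, BSA | timing = 60 min unwinding reaction at 25 °C after ATP addition | signal = Cy5 beacon fluorescence read at start and 1 h | read-out basis = % inhibition of unwinding | control set = low DMSO, high thioflavine S at 110 µM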
GRK2 inh = inhibitors of human GRK2 displacing RNA aptamer | P25098 | bead flow cytometry, FAM-aptamer displacement from GRK2 | inhibition of aptamer binding, % at 10 µM | hit rate 0.59% among 330,000 | AID 488847;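 active = inhibition of aptamer binding above 40%, roughly 3 SD of noise, on plates passing a quality check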;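 also: median bead fluorescence of bound FAM aptamer so fluorescent compounds give negative values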
Target sequence (P25098 whole entry, looked up): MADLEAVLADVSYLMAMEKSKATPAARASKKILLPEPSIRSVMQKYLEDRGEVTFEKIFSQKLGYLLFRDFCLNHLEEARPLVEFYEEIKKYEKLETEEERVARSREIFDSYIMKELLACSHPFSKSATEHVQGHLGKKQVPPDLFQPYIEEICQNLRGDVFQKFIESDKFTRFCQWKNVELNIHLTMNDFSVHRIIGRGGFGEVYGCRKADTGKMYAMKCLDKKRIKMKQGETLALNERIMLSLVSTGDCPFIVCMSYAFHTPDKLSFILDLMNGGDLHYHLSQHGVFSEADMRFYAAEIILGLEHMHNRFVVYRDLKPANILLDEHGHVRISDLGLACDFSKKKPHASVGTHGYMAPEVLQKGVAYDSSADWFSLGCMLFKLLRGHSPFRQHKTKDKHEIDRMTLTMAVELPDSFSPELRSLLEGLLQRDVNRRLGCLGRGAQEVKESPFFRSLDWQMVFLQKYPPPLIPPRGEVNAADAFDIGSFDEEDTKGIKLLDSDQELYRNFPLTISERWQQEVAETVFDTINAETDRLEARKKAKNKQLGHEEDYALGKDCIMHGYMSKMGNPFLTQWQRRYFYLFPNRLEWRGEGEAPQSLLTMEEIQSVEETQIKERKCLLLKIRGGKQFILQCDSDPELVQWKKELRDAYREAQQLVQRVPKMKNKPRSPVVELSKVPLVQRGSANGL
FID counter = displaces DNA intercalator in HCV helicase counter-screen. AID 1845. inhibition, % at 7.9 µM. DNA fluorescent intercalator displacement, fluorescence. hit rate 0.17% among 290,000; in the data active = inhibition above about 37%;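 also: 0% = vehicle and 100% = reference compound; higher means more ethidium bromide displaced from hairpin DNA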
GPR7 antag conf = human GPR7 antagonism, confirmation assay; hit rate 52% among 2,400; inhibition, % at 4.4 µM; AID 1952; shares compounds with GPR7 antagonist; GPR7-expressing cells, calcium fluorescence antagonist mode; in the data active = inhibition above about 24%;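 also: stimulated with the GPR7 agonist NPW; 0% = agonist plus vehicle and 100% = vehicle alone without agonist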
MCHR1 antag = antagonizes human MCHR1, a GPR7 antagonist counter-screen | shares compounds with GPR7 antagonist | MCHR1-expressing cells, fluorescence antagonist assay | inhibition, % at 4.4 µM | hit rate 62% among 2,400; in the data active = inhibition above about 22%;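 also: 0% = vehicle with agonist and 100% = vehicle without agonist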
* hit, by the source's call. An excerpt weighted towards active compounds, which were near 2.2% of everything screened.

`CCc1ccc2nc(N(CCCN(C)C)C(=O)c3ccc(S(=O)(=O)N(C)C4CCCCC4)cc3)sc2c1` gave GPR7 antagonist 35.7*, DAGLB inhibitor -2.0, core dimer inh -22.9, NS3 helicase inh -36.3, GRK2 inh 0.0, FID counter 36.6, GPR7 antag conf 56.4* and MCHR1 antag 54.4*.
COC(=O)C(C(=O)OC)C1C=CCN(C(C)=O)C1 (centres undefined) was read as DAGLB inhibitor -0.4.
Screening CCN(CC)c1ccc(S(=O)(=O)N2CCOCC2)cc1NC(=O)CNCc1ccccc1 returned GPR7 antagonist 24.2*, DAGLB inhibitor -3.3, core dimer inh 0.5, NS3 helicase inh 14.6, GRK2 inh 0.0, FID counter 5.3, GPR7 antag conf 31.4* and MCHR1 antag 28.7*.
Screening COc1ccccc1N(C(=O)c1ccncc1)c1nc(-c2ccc([N+](=O)[O-])cc2)cs1 returned GPR7 antagonist 2.8, DAGLB inhibitor 1.5, core dimer inh 16.3, NS3 helicase inh -6.7, GRK2 inh 3.0 and FID counter -10.3.
N#Cc1ccc(CN2CCN(CC(=O)NCCc3ccc(Cl)cc3Cl)CC2)cc1 was read as GPR7 antagonist 21.5*, DAGLB inhibitor 2.9, core dimer inh 0.5, NS3 helicase inh -79.8, GRK2 inh 0.0, FID counter -9.5, GPR7 antag conf 30.6* and MCHR1 antag 8.3.
For O=C(CCN1CCc2ccccc2C1)c1ccc2c(c1)OCCO2 the results were GPR7 antagonist 23.2*, DAGLB inhibitor -0.9, core dimer inh -0.3, NS3 helicase inh -1.5, GRK2 inh 0.0, FID counter 1.5, GPR7 antag conf 12.1 and MCHR1 antag 22.2*.
For CSc1nc2sc3c(c2c(=O)n1C)CCCC3 the results were GPR7 antagonist 3.1, DAGLB inhibitor -10.2, core dimer inh 3.3, NS3 helicase inh -0.5, GRK2 inh 2.0 and FID counter 3.3.
For CS(=O)(=O)N(CC(=O)NC1CCCC1)C1CCCCC1 the results were GPR7 antagonist -11.8, DAGLB inhibitor 1.6, core dimer inh 0.1, NS3 helicase inh 13.1, GRK2 inh 0.0 and FID counter -2.7.
COc1cccc(CNC(=O)COC(=O)c2ccc(N3CCCC3=O)cc2)c1 was read as DAGLB inhibitor 0.2.
For COC(=O)CCN(C1CCCCC1)S(=O)(=O)c1ccc(S(=O)(=O)NC2CCCCC2)cc1 the results were GPR7 antagonist 39.9*, DAGLB inhibitor 1.7, core dimer inh 2.6, NS3 helicase inh 1.6, GRK2 inh 0.0, FID counter -38.9, GPR7 antag conf 51.0* and MCHR1 antag 32.5*.
Cc1ccc(CN(C(=O)c2c(F)cccc2F)C2CC(C)(C)NC(C)(C)C2)o1 was read as GPR7 antagonist 25.0*, DAGLB inhibitor -0.1, core dimer inh -3.5, NS3 helicase inh -7.7, GRK2 inh 0.0, FID counter 7.3, GPR7 antag conf 8.7 and MCHR1 antag 2.9.
CCOC(=O)C(=NO)C1=CSC2=NNC(C)(C)N12 was read as DAGLB inhibitor -14.2.
CCN(CC)c1ccc(S(=O)(=O)N2CCOCC2)cc1NC(=O)CSC(=S)N1CCCC1 was read as GPR7 antagonist 44.3*, DAGLB inhibitor -3.6, core dimer inh 7.9, NS3 helicase inh -3.9, GRK2 inh 1.0, FID counter -38.3, GPR7 antag conf 24.4* and MCHR1 antag 48.4*.
Cc1ccc(C(=O)NCc2ccc(F)cc2)cc1NC1=NC2CS(=O)(=O)CC2S1 (centres undefined) was read as GPR7 antagonist -1.5, DAGLB inhibitor -2.5, core dimer inh 4.4, NS3 helicase inh 7.8, GRK2 inh 3.0 and FID counter -6.7.

Screening results as filed in PubChem BioAssay.
